Reference: the EternaBench riboswitch data

Test system: MS2 coat protein
Assay: apparent Kd, MS2 coat protein; higher = weaker binding; RNA-MaP array; FMN 200 µM where present
Summary of the method: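 Stalled E. coli RNA polymerase produced the designs on Illumina sequencing-chip clusters. SNAP-549-labelled MS2 coat protein was added from 0.7 or 1.5 nM, doubling to 3 µM, without and then with constant ligand, in 100 mM Tris-HCl pH 7.5, 80 mM KCl, 4 mM MgCl2, BSA, DTT, yeast tRNA and Tween-20. The apparent Kd is the median of filtered per-cluster fits of green signal normalised to red-channel RNA signal and control-cluster median Fmax.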

[1] = designed as: OFF switch for flavin mononucleotide, no ligand
[2] = ligand present: flavin mononucleotide, designed as: OFF switch for flavin mononucleotide
[3] = designed as: ON switch for flavin mononucleotide, no ligand
[4] = ligand present: flavin mononucleotide, designed as: ON switch for flavin mononucleotide

Sequence | apparent Kd [1] [nM] | apparent Kd [2] [nM] | apparent Kd [3] [nM] | apparent Kd [4] [nM]
AAUGUUUGAUUCCACUUAUACAUGAGGAUCACCCAUGUUAUCGAGGAUAUGCAUUAGAGUGUUUAGCAGAAGGCGAUGUAAUUU | 6.74 | 17.5 | – | –
AAUUAAUUAAUUAAUUGGACGAUACAUGAGGAUCACCCAUGUAAGGAUAUGCAGUGGAAUACACUGCAGAAGGUACAUACGUCC | 15.4 | 25.5 | – | –
AAUUAUUAUUGAGGAUAUCGUAUUGAAACAAUACGAGAAGGCGGUAUAAACAUGAGGAUCACCCAUGUGAGCCUGAUGCUUAUG | 28.4 | 58.9 | – | –
AAUUAUUUACAGAAGGAGUAAGAUUAUGUAUUACUAGGAUAUGUUCACAUGAGGAUCACCCAUGUACUAGUUGGUUUUUUAUGU | 10.5 | 17.1 | – | –
AAUUCACAUGAGGAUCACCCAUGUCAGGAUAUGGUUUCACGUGUUUCGGUGCGUGAGGCCAGAAGGGACAGCUA | 58.4 | 87 | – | –
AAUUCGGCAGGAUAUACAUGAGGAUCACCCAUGUAAAUUUUUCGUUUAACUUGAAUGUGUAGAAGGGCCAUUUA | – | 22.6 | – | –
AAUUGACACGUAGGAUAUCGAUCUAUAUUAACUCGAGAAGGACGUACAUGAGGAUCACCCAUGUUUAAUGGAGUAGAUAAGUUG | 102 | 289 | – | –
AAUUUACAGCUAGGAUAUACAUGAGGAUCACCCAUGUAAUCAUAUGAUGUUAUCAUUGUAUGAGUGUAGAAGGAGCAAAUAAGA | 7.72 | 6.34 | – | –
ACAAAUGGAGGAUAUACAUGAGGAUCACCCAUGUUUAUCCUACAUAUGUGAUACUCAUGUAGAAGGCCAUAUGA | 12.7 | 12.5 | – | –
ACAAAUUAGUGAGGAUAUGCAUAAUUUAUAACUGCAGAAGGCACAAACCUCAAGACAUGAGGAUCACCCAUGUGGAAUAUAGAU | 73 | 182 | – | –
ACAAGAUCAGGAUAUACAUGAGGAUCACCCAUGUAUAUCAAAAAAGGGCUUUCUACAUGUAGAAGGGAUCUUGU | 13.9 | 11.8 | – | –
ACAAGGCAUGUAGGAUAUCCAUUGCGUCGCGAUGGAGAAGGACAACACACAUGAGGAUCACCCAUGUGAUCACCCAUGUCGUGU | 356 | 418 | – | –
ACACAUGAGGAUCACCCAUGUACUCGACACAUUCAUUGGGCACAGGAUAUACGGUGAAGUCUUUCGUAGAAGGGUGCUAGUGUG | – | – | 84 | 18.4
ACACAUGUCCGAGGAUAUCUGAGAUCAUUUUCAAGAGAAGGCGGACAUGAGGAUCACCCAUGUCUCUCCUCAUCAACUCCAAAU | 8.06 | 49.2 | – | –
ACACCACAUGAGGAUCACCCAUGUAAAGCGUAGCAAGGAUAUGGGCACGGAUAAUUCCGAUCAGAAGGUGUAACGU | – | – | 51.2 | 118
ACACUACAUGAGGAUCACCCAUGUCAGGAUAUCGAUAUCACAACUCAUCAACCUCACUCGAGAAGGGACACAUA | 24 | 23.8 | – | –
ACAGCUGAAGGAUAUACUUGGAAAAAAAAAAAAAAAAAAAAACAUGAGGAUCACCCAUGUAGAAGGUCAGCUGA | 52.9 | 78.5 | – | –
ACAUAAAUUCGAGGAUAUCGGUGAUAUAAUUUACGAGAAGGCGAUAAAAGUUAUAAACUUAUAGACAUGAGGAUCACCCAUGUA | – | – | 31 | 30.6
ACAUACAUUCGAGGAUAUCGGUGAACAAAUUAACGAGAAGGCGAUAUAAUUUUUAAUCUUAUGAACAUGAGGAUCACCCAUGUA | – | – | 22.3 | 20.4
ACAUACUUUCGAGGAUAUCGGUGAUAAUUUUUACGAGAAGGCGAUAAAAGAUAUAAUCUUAUAGACAUGAGGAUCACCCAUGUA | – | – | 30.5 | 26.4
ACAUGAGGAUCACCCAUGUACAUGGGUUUAAUUGUGUGUUACGAGGAUAUGUAUUUGAAUUUACAACAGAAGGUGUAUUACUGU | 811 | 610 | – | –
ACAUGAGGAUCACCCAUGUAGAAUGAAGAAGGUGGAUACUUGUGACUCACCCAUGUACAUAGGACUAAGGAUAUUCUAAUAAUU | – | – | 25.1 | 23
ACAUGAGGAUCACCCAUGUAUUCAUAGGAUAUACUACAUGAGUUUCAUUCAUGUAAACUUGUAUUGUAGAAGGAUGUUACAUGU | 16.4 | 19.2 | – | –
ACAUGAGGAUCACCCAUGUGGACAUAGGAUAUUGGUGGUCAGGCGUGUUAUACAGGAUAGGUCUGCGAGAAGGGUGUGCGUUGC | – | – | 84.9 | 75
ACAUGAGGAUCACCCAUGUGGAGUGAAGAAGGUGGUUACUUAAGACUCUCCCAUGUACUUAGGACUGAGGAUAUUCUAAUAUUU | – | – | 82.3 | 45.9
ACAUGAGGAUCACCCAUGUUGAUAGUAGAAGGGACAGAGAAGAAGAAACAUGAGGAUCACCCAUGUCAGGAUAUGCGAAUUGGA | – | – | 36.4 | 33.6
ACAUGAGGAUCACCCAUGUUGCGAGUAGAAGGCUAUAAGAAACGGGAUGAAGAAAUCCACGCAAUAGAGGAUAUACGAAUUGGA | – | – | 12.1 | 7.78
ACAUGCAUAGCGAUAUGAUCGAGAGAUCAUGUCGAAAAUUUUAGAAGGACAUGAGGAUCACCCAUGUAGGAUAUGGGAGCAUGA | – | – | 62.6 | 16.3
